Converted amounts (≈) assume the structure as drawn. The source made the active and inactive calls. No cut-off for these calls is given here.
Columns and labels:
Acinetobacter baumannii = assay: Antibacterial activity against multidrug-resistant Acinetobacter baumannii BAA 1605 assessed as zone of inhibition by disc diffusion method; format: functional
Pseudomonas aeruginosa = assay: Antibacterial activity against Pseudomonas aeruginosa ATCC 15422 assessed as zone of inhibition by disc diffusion method; format: functional
Staphylococcus aureus [1] = assay: Ratio of MBC to MIC against methicillin-resistant Staphylococcus aureus ATCC 43300; format: functional
Procedure, shortened: (§1)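 For MBC, 5 μL from each well was spotted on agar and incubated overnight; MBC is the lowest concentration with no visible growth. Ratio taken as MBC over MIC.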

Enterococcus faecalis = assay: Antibacterial activity against vancomycin-susceptible Enterococcus faecalis ATCC 29212 assessed as zone of inhibition by disc diffusion method; format: functional
Staphylococcus aureus [2] = assay: Antibacterial activity against methicillin-resistant Staphylococcus aureus ATCC 43300 assessed as bacterial growth inhibition incubated for 20 hrs by broth dilution method; format: functional
Procedure, shortened: (§2)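 Broth microdilution: 0.5 McFarland suspension from an overnight culture, diluted 1:100 in cation-adjusted Mueller Hinton broth (CAMHB), given serial dilutions of test agent for 20 h at 37 °C. MIC is the lowest concentration with no visible growth.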

Staphylococcus aureus [3] = assay: Antibacterial activity against methicillin-susceptible Staphylococcus aureus ATCC 25923 assessed as delayed bacterial proliferation at 0.25 times of MIC for 10 hrs; format: functional, organism-based
Staphylococcus aureus [4] = assay: Bactericidal activity against Vancomycin-resistant Staphylococcus aureus HIP11714 assessed as bacterial killing incubated for over night; format: functional; procedure, shortened: as §1
Staphylococcus aureus [5] = assay: Antibiofilm activity against methicillin-resistant Staphylococcus aureus assessed as disruption of preformed biofilm at 1 to 5 times of MIC incubated for 20 hrs by crystal violet staining based assay; format: functional, organism-based
Staphylococcus aureus [6] = assay: Antibacterial activity against methicillin-susceptible Staphylococcus aureus ATCC 25923 in presence of 0.05% v/v albumin; format: functional
Staphylococcus aureus [7] = assay: Antibacterial activity against methicillin-susceptible Staphylococcus aureus ATCC 25923 assessed as bacterial growth inhibition incubated for 20 hrs by broth dilution method; format: functional; procedure, shortened: as §2
Staphylococcus aureus [8] = assay: Disruption of membrane potential in Staphylococcus aureus at 3 to 30 uM by DiOC2(3) probe based flow cytometric analysis; format: functional, organism-based; conditions: dose 3-30 µM, TDE = time-dependent effect
Procedure, shortened: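 An overnight S. aureus culture was diluted 1:100 in LB, shaken 2 h at 37 °C, then diluted to a final 1:200. Cells were treated with 3–30 μM, DMSO 2% vehicle or CCCP at 37 °C with shaking. At 15 and 30 min, samples were stained 20 min with DiOC2(3). Flow cytometry used ex 488 nm, green 530/30 and red 585/42, reported as red/green ratio (mean ± SEM).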

Staphylococcus aureus [9] = assay: Ration of MBC to MIC against Vancomycin-resistant Staphylococcus aureus HIP11714; format: functional; procedure, shortened: as §1
Staphylococcus aureus [10] = assay: Antibacterial activity against methicillin-susceptible Staphylococcus aureus ATCC 25923 assessed as inhibition of bacterial growth at 1 to 2 times of MIC after 20 hrs; format: functional, organism-based
Staphylococcus aureus [11] = assay: Antibacterial activity against vancomycin-resistant Staphylococcus aureus HIP11714 assessed as zone of inhibition by disc diffusion method; format: functional
Staphylococcus aureus [12] = assay: Antibacterial activity against vancomycin-resistant Staphylococcus aureus HIP11714 assessed as inhibition of bacterial growth measured between 2 and 4 passages at 0.5 times of MIC incubated for 20 hrs by resistant development assay; format: functional, organism-based
Staphylococcus aureus [13] = assay: Bacteriostatic activity against methicillin-susceptible Staphylococcus aureus ATCC 25923 assessed as reduction in bacterial metabolism at 0.25 to 1 times of MIC incubated for 1 hr by C12-resazurin dye based fluorescence assay; format: functional, organism-based
Staphylococcus aureus [14] = assay: Bacteriostatic activity against methicillin-susceptible Staphylococcus aureus ATCC 25923 assessed as reduction in colony forming unit at 4 times of MIC measured up to 4 hrs by time kill assay; format: functional, organism-based
Procedure, shortened: (§3)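 Time-kill: a 1:100 dilution of 0.5 McFarland S. aureus […] suspension was exposed to 0, 1 and 4× MIC. At 0, 1, 2 and 4 h, samples were serially diluted in PBS and plated on MHA. CFU were counted after 30 h incubation.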

Staphylococcus aureus [15] = assay: Bactericidal activity against methicillin-resistant Staphylococcus aureus ATCC 43300 assessed as bacterial killing incubated for over night; format: functional; procedure, shortened: as §1
Staphylococcus aureus [16] = assay: Antibacterial activity against vancomycin-resistant Staphylococcus aureus clinical isolate 10 assessed as bacterial growth inhibition after 20 hrs by broth microdilution assay; format: functional; procedure, shortened: as §2
Staphylococcus aureus [17] = assay: Antibacterial activity against heterogeneous vancomycin-intermediate resistant Staphylococcus aureus Mu3 ATCC 700698 assessed as zone of inhibition by disc diffusion method; format: functional
Staphylococcus aureus [18] = assay: Bacteriostatic activity against methicillin-susceptible Staphylococcus aureus ATCC 25923 assessed as reduction in colony forming unit at 1 times of MIC measured up to 4 hrs by time kill assay; format: functional, organism-based; conditions: time hrs <=4; procedure, shortened: as §3
Staphylococcus aureus [19] = assay: Antibacterial activity against methicillin-susceptible Staphylococcus aureus ATCC 25923 in presence of 5% v/v serum; format: functional
Staphylococcus aureus [20] = assay: Antibacterial activity against methicillin-susceptible Staphylococcus aureus ATCC 25923 assessed as zone of inhibition by disc diffusion method; format: functional
Staphylococcus aureus [21] = assay: Antibacterial activity against heterogeneous vancomycin-intermediate Staphylococcus aureus Mu3 ATCC 700698 assessed as bacterial growth inhibition incubated for 20 hrs by broth dilution method; format: functional; procedure, shortened: as §2
Staphylococcus aureus [22] = assay: Induction of intracellular oxidant species generation in Staphylococcus aureus ATCC 25923 by DCFH-DA dye based fluorescence assay; format: functional, organism-based
Procedure, shortened: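 OD600 1.5 suspension of S. aureus […] in HBSS given agent (from 2 or 10 mM stock), DMSO or water, then DCFH diacetate from a 100 μM stock in DMSO. Intracellular oxidation read by fluorescence (ex 485, em 535 nm).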

Staphylococcus aureus [23] = assay: Induction of intracellular oxidant species generation in Staphylococcus aureus ATCC 25923 after 1 hr by colorimetric based NBT assay; format: functional, organism-based
Procedure, shortened: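 Cells at OD600 1.5 in HBSS mixed with 1 mg/mL aqueous NBT and agent (added from 2 mM stock) or DMSO/water, shaken for 1 h at 37 °C. Stopped with 0.1 M HCl and centrifuged; pellet formazan solubilized in DMSO/KOH/HBSS and read at OD560.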

Staphylococcus aureus [24] = assay: Antibacterial activity against heterogeneous vancomycin-intermediate Staphylococcus aureus Mu3 ATCC 700698 assessed as inhibition of bacterial growth between 2 and 4 passages at 0.5 times of MIC incubated for 20 hrs by resistant development assay; format: functional, organism-based
Procedure, shortened: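 Serial passage with hVISA Mu3, VISA and VRSA strains grown at 0.5× MIC of agent (± equimolar vancomycin). […] MIC was read visually at each passage.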

Staphylococcus aureus [25] = assay: Synergistic antibacterial activity against vancomycin-resistant Staphylococcus aureus HIP14300 assessed as fractional inhibitory concentration index incubated for 20 hrs in presence of vancomycin by checkerboard titration assay; format: functional
Procedure, shortened: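 Checkerboard: VRSA HIP14300 as a 0.5 McFarland suspension diluted 1:100 in CAMHB, inoculated into twofold serial dilutions of disulfide and vancomycin, sealed, 20 h at 37 °C. Growth read by MTT staining with DMSO solubilization. ΣFIC = FIC1h + FICVAN; synergy ≤ 0.5, indifferent >0.5–≤4, antagonism >4.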

Klebsiella pneumoniae = assay: Antibacterial activity against multidrug-resistant Klebsiella pneumoniae ATCC 700603 assessed as zone of inhibition by disc diffusion method; format: functional

CCCCCCCCSSc1ccccn1
diameter of the inhibition zone (DIZ) (Acinetobacter baumannii): 0 mm
diameter of the inhibition zone (DIZ) (Pseudomonas aeruginosa): 0 mm
Ratio (Staphylococcus aureus [1]): >8
diameter of the inhibition zone (DIZ) (Enterococcus faecalis): 12 mm
MIC (Staphylococcus aureus [2]): 6.25 µM (≈ 1.6 µg/mL)
Activity (Staphylococcus aureus [3]): Active
MBC (Staphylococcus aureus [4]): > 50 µM
Activity (Staphylococcus aureus [5]): Dose-dependent effect
MIC (Staphylococcus aureus [6]): 12.5 µM
MIC (Staphylococcus aureus [7]): 12.5 µM (≈ 3.19 µg/mL)
Activity (Staphylococcus aureus [8]): Tde
Ratio (Staphylococcus aureus [9]): >8
Activity (Staphylococcus aureus [10]): Active
diameter of the inhibition zone (DIZ) (Staphylococcus aureus [11]): 38 mm
Activity (Staphylococcus aureus [12]): Active
Activity (Staphylococcus aureus [13]): Active
Activity (Staphylococcus aureus [14]): Active
MBC (Staphylococcus aureus [15]): > 50 µM
MIC50 (Staphylococcus aureus [16]): 6.25 µM (≈ 1.6 µg/mL)
MIC90 (Staphylococcus aureus [16]): 12.5 µM (≈ 3.19 µg/mL)
diameter of the inhibition zone (DIZ) (Staphylococcus aureus [17]): 37 mm
Activity (Staphylococcus aureus [18]): Active
MIC (Staphylococcus aureus [19]): 25 µM
diameter of the inhibition zone (DIZ) (Staphylococcus aureus [20]): 30 mm
MIC (Staphylococcus aureus [21]): 12.5 µM (≈ 3.19 µg/mL)
Activity (Staphylococcus aureus [22]): Active
Activity (Staphylococcus aureus [23]): Active
Activity (Staphylococcus aureus [24]): Active
FIC (Staphylococcus aureus [25]): <=0.5
diameter of the inhibition zone (DIZ) (Klebsiella pneumoniae): 0 mm

From ChEMBL document CHEMBL4715813, “Allicin-inspired pyridyl disulfides as antimicrobial agents for multidrug-resistant Staphylococcus aureus” (Eur J Med Chem, 2018)
